According to article PMC9312093 (ACS Bio & Med Chem Au, 2022):

Target: T1, human ERO1α (Homo sapiens, UniProt Q96HE7, C104A/C131A/C166A)
T1 sequence (Q96HE7 22-468 C104A/C131A/C166A): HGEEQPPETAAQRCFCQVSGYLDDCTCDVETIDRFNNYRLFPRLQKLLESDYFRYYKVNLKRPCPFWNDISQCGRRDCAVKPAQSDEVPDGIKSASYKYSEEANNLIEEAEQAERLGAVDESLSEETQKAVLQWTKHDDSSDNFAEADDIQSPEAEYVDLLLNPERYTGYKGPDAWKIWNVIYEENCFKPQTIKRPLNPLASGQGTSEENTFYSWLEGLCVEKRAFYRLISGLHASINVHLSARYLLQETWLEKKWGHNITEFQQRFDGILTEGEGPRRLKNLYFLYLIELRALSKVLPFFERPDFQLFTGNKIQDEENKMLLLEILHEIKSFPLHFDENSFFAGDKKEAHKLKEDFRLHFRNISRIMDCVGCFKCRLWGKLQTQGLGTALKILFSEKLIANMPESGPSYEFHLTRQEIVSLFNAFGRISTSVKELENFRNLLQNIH
Test: Recombinant ERO1α enzyme assay
Format: biochemical
Settings: up to 200 µM; FAD covalent modifiers
Summary of the method: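 Hyperactive human ERO1α (a.a. 22-468, C104A/C131A/C166A) and human PDI (a.a. 18-479) were used, each at 0.0625 mg/mL, with rising test compound concentrations. Activity was quantified by Amplex Red. Data are mean ± S.D. of 3 independent experiments, each run in triplicate.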

Q: `N[C@@H]1C[C@H]1c1ccccc1` (racemic) [tranylcypromine] was tested. Which “inhibition of ERO1α activity, concentration-response” value did it give?
A: did not inhibit
